# In PubChem BioAssay:
# Calls of active or inactive are those of the source.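 The calls were made as follows, unless noted: active = fluorescence slope higher than the sample average by over 3 SD (cut at about -0.22 in these data, passing the limit was not always enough); inactive = the rest.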
# What was measured:
# [1] = inhibitors of TNFa-induced NFkB p65 translocation, primary screen, imaging, HUVEC, MLSMR starter and 10KST1 sets (AID 438;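 active = inhibition above 20% together with a positive visual image hit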;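 also: compound added about 3h40 before a 20 min TNFalpha stimulation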;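 as to inhibition: signal is the nuclear over cytoplasmic p65 intensity ratio per well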); conditions: HUVEC TNFa-induced p65 nuclear translocation; cell count: measured here: nuclei count (cytotoxicity indicator), at 2.08 µM; inhibition: at 2 µM, stronger effect = higher value, 0% TNFa-plus-vehicle, 100% no-TNFa wells
# [2] = inhibitors of mutant huntingtin aggregation, primary screen, imaging, exon1htt(103Q)mCFP cells, high-content imaging (AID 483;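 active = visual image review flags a hit and inhibition of aggregation exceeds 20%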;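 also: compound exposure lasted 3 days before fixation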;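 as to nuclei count: percent of the per-plate median nuclei count of sample wells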); conditions: exon1htt(103Q)mCFP cell line, aggregate imaging, at 2 µM; inhibition of aggregation: stronger effect = higher value; nuclei count: measured here: cell count, toxicity
# [3] = inhibitors of E-selectin induction by TNFa, primary screen, imaging, HUVEC, immunofluorescence, MLSMR starter and 10KST1 sets (AID 487;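 active = visually confirmed hit in the image check and inhibition above 20%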;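 as to inhibition: signal is fraction of cell area covered by stained E-selectin grains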;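 as to nuclei count: 100% = median nuclei count of all wells on the same plate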); conditions: HUVEC TNFalpha-induced E-selectin immunofluorescence imaging, at 2 µM; inhibition: stronger effect = higher value; nuclei count: measured here: cell number, toxicity
# [4] = molecular target: Voltage-gated potassium channel subunit beta-2 (Rattus norvegicus) (UniProt P62483); experiment: KvBeta enzyme negative modulators, primary screen, biochemical, NADPH fluorescence (AID 622); conditions: recombinant KvBeta, 4-cyanobenzaldehyde reduction, at 10 µM, stronger effect = higher value;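 also: slope of raw intensity against log time taken from 70 to 1610 s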
# Voltage-gated potassium channel subunit beta-2 (Rattus norvegicus), sequence (P62483 whole entry, looked up): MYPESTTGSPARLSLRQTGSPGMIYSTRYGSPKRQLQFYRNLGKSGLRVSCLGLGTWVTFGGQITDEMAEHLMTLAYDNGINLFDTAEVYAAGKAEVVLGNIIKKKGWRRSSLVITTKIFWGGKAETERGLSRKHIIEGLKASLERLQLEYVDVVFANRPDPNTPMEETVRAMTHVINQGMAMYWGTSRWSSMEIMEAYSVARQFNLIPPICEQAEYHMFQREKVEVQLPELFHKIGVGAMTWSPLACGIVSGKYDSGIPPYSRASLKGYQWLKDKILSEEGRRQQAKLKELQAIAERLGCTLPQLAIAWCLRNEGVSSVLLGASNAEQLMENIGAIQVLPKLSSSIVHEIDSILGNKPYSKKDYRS
# [5] = molecular target: Voltage-gated potassium channel subunit beta-2 (Rattus norvegicus) (UniProt P62483); experiment: KvBeta positive modulators, primary screen, biochemical, NADPH fluorescence (AID 623;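 active = NADPH fluorescence slope more negative than the mean of all samples by about 3 SD, 99.7% confidence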;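 also: fluorescence intensity change per second fitted from 20 to 320 s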); conditions: Recombinant KvBeta, NADPH fluorescence decrease slope, 10 min; at 10 µM; stronger effect = lower value
# [6] = molecular target: Muscarinic acetylcholine receptor M4 (Homo sapiens) (UniProt P08173); experiment: compounds altering M4/GIRK thallium flux, either direction, primary screen, M4 allosteric agonist project, cell-based, HEK293 M4/GIRK, BTC-AM (AID 625;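 active = fluorescence slope after compound addition differing from the mean of all tested samples at 99.7% confidence, mostly higher but some lower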;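 also: thallium influx through GIRK channels coupled to M4 in HEK293 cells with BTC-AM dye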); conditions: at 10 µM, actives lie on both sides
# Muscarinic acetylcholine receptor M4 (Homo sapiens), sequence (P08173 whole entry, looked up): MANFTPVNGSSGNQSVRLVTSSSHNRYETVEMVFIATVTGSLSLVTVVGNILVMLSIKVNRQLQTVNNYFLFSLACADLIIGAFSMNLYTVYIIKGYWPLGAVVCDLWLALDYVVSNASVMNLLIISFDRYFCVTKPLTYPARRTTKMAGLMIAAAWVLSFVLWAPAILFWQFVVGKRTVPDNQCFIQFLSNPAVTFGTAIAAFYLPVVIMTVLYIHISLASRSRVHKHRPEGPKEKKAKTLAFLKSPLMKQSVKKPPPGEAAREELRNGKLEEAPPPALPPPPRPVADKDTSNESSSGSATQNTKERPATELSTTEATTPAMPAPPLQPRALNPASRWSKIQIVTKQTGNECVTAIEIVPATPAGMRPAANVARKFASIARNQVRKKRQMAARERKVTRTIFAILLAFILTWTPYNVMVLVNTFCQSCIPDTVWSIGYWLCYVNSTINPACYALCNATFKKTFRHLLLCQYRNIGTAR
# Outline: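 Material – HEK293 cells with M4 receptor and GIRK channels · Buffer or medium – pH 7.3 thallium assay buffer · Doses – one dose, 10 µM final · Timing – cells overnight at 37 °C, BTC-AM loading 1 h, reads 2 min total · Measured by – kinetic fluorescence with BTC-AM dye · Controls – carbachol and DMSO controls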
# [7] = inhibitors of Sendai virus-induced IRF3 signaling, primary screen, TLR/RLR signaling modifier project, cell-based, Sendai virus stimulus, luciferase, 10K MLSCN set (AID 602276;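 active = inhibition at or above 50% at 10 µM; inactive = inhibition below 50%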;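 also: firefly luciferase from ISG56 promoter only with Renilla not read in this screen; 0% = Sendai virus plus DMSO and 100% = medium plus DMSO without virus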); conditions: HEK293 RL24 IRF3 luciferase reporter, at 10 µM, stronger effect = higher value
# [8] = inhibitors of poly I:C-induced TLR3 signaling, primary screen, cell-based, poly I:C stimulus, luciferase, 10K MLSCN set (AID 602277;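 active = inhibition of the reporter signal at or above 50%; inactive = inhibition below 50%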); conditions: HEK293-TLR3 RL24 IRF3 luciferase reporter, at 10 µM, stronger effect = higher value
Structure (SMILES),cell count [1],inhibition [1],inhibition of aggregation [2],nuclei count [2] [%],inhibition [3],nuclei count [3] [%],fluorescence slope [4],NADPH fluorescence slope [5],fluorescence slope [6],inhibition [7],inhibition [8]
O=S(=O)(NCCc1ccncc1)c1cc(Br)ccc1F,231,1.9% (inactive),-9.7% (inactive),106,-46.9% (inactive),110,-0.626 (inactive),-1.6e-05 (inactive),0.00792 (inactive),24.5% (inactive),16.5% (inactive)
O=C(Nc1cccnc1N1CCOCC1)c1ccco1,579,-0.3% (inactive),4.6% (inactive),104,-56.6% (inactive),109,-0.221 (inactive),-1.1e-05 (inactive),0.00549 (inactive),10.9% (inactive),10.7% (inactive)
COc1ccc(-c2noc(CCC(=O)Nc3nc4ccccc4s3)n2)cc1,540,-8.6% (inactive),21.7% (inactive),50.7,-35% (inactive),106,-0.586 (inactive),-3.6e-05 (inactive),0.0103 (inactive),-7.62% (inactive),-8.39% (inactive)
CC(C(=O)N1CCCCC1)n1sc2ccccc2c1=O (centres undefined),355,-10.8% (inactive),-13.5% (inactive),111,-96.4% (inactive),109,-0.479 (inactive),-0.000258 (inactive),0.00498 (inactive),-14.1% (inactive),-35.6% (inactive)
O=C(CSc1ncccn1)c1ccccc1Br,483,2.9% (inactive),0.9% (inactive),114,1.5% (inactive),103,-0.582 (inactive),-0.000119 (inactive),0.00475 (inactive),-24.3% (inactive),-65.9% (inactive)
O=C(Nc1ccc(N2CCOCC2)cc1)Nc1ccc2nc(-c3ccco3)c(-c3ccco3)nc2c1,695,-0.7% (inactive),-8.6% (inactive),98.1,-177% (inactive),140,-0.516 (inactive),-5.3e-05 (inactive),0.00225 (inactive),38.7% (inactive),0.682% (inactive)
Oc1ccc2[nH]cnc2c1CN1CCCCC1,405,2.2% (inactive),5.5% (inactive),88.7,8% (inactive),95.1,-0.569 (inactive),-0.000119 (inactive),0.00526 (inactive),15.4% (inactive),25.1% (inactive)
O=C(CSc1nnc(-c2cccnc2)o1)OC1CCCCC1,695,-3.9% (inactive),22.6% (inactive),95.8,-54.6% (inactive),126,-0.517 (inactive),3.9e-05 (inactive),0.0051 (inactive),15.3% (inactive),16.2% (inactive)
CCS(=O)(=O)c1nc2ccccc2n1CC(=O)N1CCCCC1,507,9.7% (inactive),-6.2% (inactive),89.2,-32.9% (inactive),99.3,-0.425 (inactive),-2.1e-05 (inactive),0.00578 (inactive),17.6% (inactive),27% (inactive)
Cc1ccc2cc(C#N)c(N3CCCC3)nc2c1C,360,4.8% (inactive),10% (inactive),111,-49.6% (inactive),110,-0.195 (inactive),-2.2e-05 (inactive),0.00646 (inactive),13.3% (inactive),-29.1% (inactive)
CCCC1CCC(C(=O)Nn2c(C)nc3ccccc3c2=O)CC1 (centres undefined),340,0% (inactive),-13.5% (inactive),73.2,11.4% (inactive),79,-0.472 (inactive),-2.4e-05 (inactive),0.00445 (inactive),15.6% (inactive),18.5% (inactive)
CCn1c(C)nc2cc(C(=O)OC(C(F)(F)C(F)F)C(F)(F)C(F)F)ccc21,358,6% (inactive),12.2% (inactive),91.2,-20.9% (inactive),93.6,-0.557 (inactive),-2.6e-05 (inactive),0.00666 (inactive),7.52% (inactive),-180% (inactive)
O=C(OCC(=O)N1CCCC1)c1cncc(Br)c1,682,16.5% (inactive),23.5% (inactive),83,35.3% (inactive),102,-0.207 (inactive),-2.4e-05 (inactive),0.00528 (inactive),11.4% (inactive),0.097% (inactive)
O=C(NCCc1ccccc1)c1cc(-c2ccco2)on1,384,-8.7% (inactive),7.8% (inactive),102,-29.5% (inactive),96.5,-0.473 (inactive),-5.1e-05 (inactive),0.00445 (inactive),-44.9% (inactive),-169% (inactive)
COCCn1nnnc1C(C(C)C)N(Cc1cccnc1)Cc1ccccc1Cl (centres undefined),526,2.1% (inactive),8.9% (inactive),108,-72.3% (inactive),111,-0.574 (inactive),1.3e-05 (inactive),0.00529 (inactive),9.31% (inactive),31.3% (inactive)
Cc1cc(NC(=O)CCC(=O)N(CC2CCCO2)C(C(=O)NC2CCCC2)c2ccccc2C)no1 (centres undefined),341,0% (inactive),26.9% (inactive),63.6,-106% (inactive),117,-0.453 (inactive),-5.7e-05 (inactive),0.00469 (inactive),20.9% (inactive),21.7% (inactive)
CCOC(=O)c1ccc(NS(=O)(=O)c2ccc(SC)cc2)cc1,643,-9% (inactive),4.8% (inactive),89,-21.6% (inactive),88.3,-0.48 (inactive),-4.9e-05 (inactive),0.00382 (inactive),13.8% (inactive),16.1% (inactive)
CC(C(=O)Nc1ccccc1-c1ccccc1)N1CCN(C(=O)c2ccco2)CC1 (centres undefined),546,-11.2% (inactive),14% (inactive),75,-63.4% (inactive),97.9,-0.395 (inactive),1.3e-05 (inactive),0.00807 (inactive),19.8% (inactive),33.6% (inactive)
CC1CCN(C(=O)c2cc(-c3ccc(Cl)c(Cl)c3)on2)CC1,435,0.9% (inactive),4.2% (inactive),94,6.5% (inactive),91.7,-0.449 (inactive),-3.4e-05 (inactive),0.00453 (inactive),-41% (inactive),-89% (inactive)
Cc1[nH]c2ccccc2c(=O)c1CN(C)Cc1ccccc1,270,2.9% (inactive),13.3% (inactive),97.7,-124% (inactive),117,-0.58 (inactive),2e-05 (inactive),0.00538 (inactive),-21% (inactive),-31.5% (inactive)
CC(=O)C1=C(N2CCCCC2)CCC1=O,431,2.3% (inactive),-14.9% (inactive),100,-0.5% (inactive),109,-0.328 (inactive),-1.9e-05 (inactive),0.00689 (inactive),8.02% (inactive),11.2% (inactive)
C/C(=C(\C#N)C(=O)NCCCN1CCOCC1)N(C)C,475,-11.2% (inactive),20.1% (inactive),75.2,-96.7% (inactive),115,-0.581 (inactive),-1.9e-05 (inactive),0.0035 (inactive),1.58% (inactive),-2.64% (inactive)
O=S(=O)(NCc1ccco1)c1cccc2cccnc12,336,0% (inactive),-18.3% (inactive),111,-65.9% (inactive),103,-0.551 (inactive),-1.2e-05 (inactive),0.00492 (inactive),13.3% (inactive),13% (inactive)
O=C(c1cc(-c2ccco2)nn1-c1cccc(Cl)c1)N1CCCCC1,502,-4.7% (inactive),-5.1% (inactive),91,1.9% (inactive),100,-0.588 (inactive),-1.4e-05 (inactive),0.0049 (inactive),22.9% (inactive),36.1% (inactive)
COc1ccc(NC(=O)CSc2nnc(-c3ccncc3)n2CC2CCCO2)c(OC)c1 (centres undefined),587,-6.1% (inactive),18.1% (inactive),87.6,-89.2% (inactive),119,-0.575 (inactive),-1.2e-05 (inactive),0.00641 (inactive),7.58% (inactive),28% (inactive)
Cc1ccc(-c2nnnn2CS(=O)(=O)c2ccccc2)cc1,433,-11.8% (inactive),-9.7% (inactive),114,-19.4% (inactive),122,-0.598 (inactive),-1.2e-05 (inactive),0.006 (inactive),16.3% (inactive),10.5% (inactive)
CCN(c1cccc(C)c1)S(=O)(=O)c1ccc2[nH]c(=O)c(=O)[nH]c2c1,415,6.2% (inactive),7.1% (inactive),93.5,-8.3% (inactive),98,-0.514 (inactive),-0.000128 (inactive),0.00491 (inactive),12.5% (inactive),21.6% (inactive)
O=C(Nc1ccccc1)N(CCN1CCOCC1)Cc1ccccc1F,665,-4.1% (inactive),-16.2% (inactive),101,-68% (inactive),96.7,-0.61 (inactive),1.5e-05 (inactive),0.00376 (inactive),-14.2% (inactive),-15.8% (inactive)
COc1ccc(-n2c(COc3ccccc3)nnc2SCc2ccc(C#N)cc2)cc1,687,-7.7% (inactive),-21% (inactive),56.4,-58.1% (inactive),95.8,-0.543 (inactive),-5.8e-05 (inactive),0.00479 (inactive),3.44% (inactive),19.5% (inactive)
